From the RNAGym collection of RNA variant scans (doi:10.1126/science.aae0568) come the findings set out here.

Fewer inactive variants are shown than the library holds.

B1: tRNA (parent)
chain: GUUCCGUUGGCGUAAUGGUAACGCGUCUCCCUCCUAAGGAGAAGACUGCGGGUUCGAGUCCCGUACGGAACG

Variants of B1 are the subject of the data set. Briefly: yeast fitness relative to wild type (ratio to wild type); higher = fitter; tRNA-Arg(CCU), competitive growth, 37 C, YPD. In short, it runs like this: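 The tRNA-Arg(CCU) gene variants were made by chemical synthesis with a 3% per-site mutation rate at 69 sites and inserted at the native genomic locus of Saccharomyces cerevisiae. After pooling, the strains were competed in YPD at 37°C for 24 hours in six parallel replicates. Gene amplicons from the start population and each end population were read by 100-nucleotide paired-end sequencing, and Darwinian fitness relative to wild type was taken from genotype frequency changes. Genotypes needed ≥ 100 starting reads, and estimates < 0.5 were set to 0.5.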
Turning to A14G A21G A70U, the yeast fitness turned out to be 0.684. With A14C U26A C29U C49U the figure was ≤ 0.5. Next, A14C C61U A70C: ≤ 0.5. With A14C C46A U47G the figure was ≤ 0.5; with A14C G58C G67A, ≤ 0.5. With A14C C29A G50A, the yeast fitness was found to be 0.576.

With A14C C33A A37U C62G, the yeast fitness is ≤ 0.5. Next, A14C C55U C61G C62G: 0.571. Next, A14G A15G A45U C62U: ≤ 0.5; A14G A21C C30G C55G C66U G67A: ≤ 0.5; A14C G50A G63C: 0.522. Next, A14G C22A: 0.982; A14G C22U: 0.783. As for A14C G18A G44A C66G, the yeast fitness amounted to 0.56. On to A14C U26C A36G, for which the yeast fitness is ≤ 0.5. Regarding A14C U19C A43C G44C G48A U59A C62U U64A, the yeast fitness is ≤ 0.5. Consider A14C G51A, for which the yeast fitness amounted to 0.714. On to A14G A21G C22U C27U A45C G48C C61G, for which the yeast fitness was ≤ 0.5. Next, A14G A40G A42U G67C: 0.665. Consider A14C C27A U28A A45G, for which the yeast fitness was ≤ 0.5. Take A14C C31U G50A C55G C62A: the yeast fitness was ≤ 0.5. Consider A14C C34U G39C A70U, for which the yeast fitness is ≤ 0.5. With A14G C24U A42C G50A the figure was ≤ 0.5; with A14G C22A C27U C29U G50U U54C G68C, ≤ 0.5. With A14G A69C the figure was 0.729; with A14C U35A G50A A69U, ≤ 0.5.

In the case of A14C U59A, the yeast fitness was determined as 0.746.

With A14G A42U C62A, the yeast fitness was ≤ 0.5. Turning to A14C G17C U26A G41C G44U, the yeast fitness was ≤ 0.5. With A14C G58C G68C the figure was ≤ 0.5; with A14C G25C U32A A43C G63A A69C, ≤ 0.5. Turning to A14C G48A G58A, the yeast fitness worked out at 1.04. With A14C U16A C24U U53C C60G the figure was ≤ 0.5; with A14G A21C C30G C55G G67U, 0.534; with A14C U16C A37G A40U G51C A69C, ≤ 0.5. Take A14C U19C C34U: the yeast fitness was ≤ 0.5. A14C C60A: the yeast fitness was 0.589. Next, A14C G23C A36U A70U: ≤ 0.5; A14G A70C: 0.803; A14G A70G: 0.861.

For the variant A14C U19C A43C G44C G48A U59A U64C C66U, the yeast fitness was ≤ 0.5. In the case of A14G A42C, the yeast fitness came to 0.762. Next, A14G A42G: 0.778.

As to A14G A20U C22G A43G A69C, the yeast fitness is ≤ 0.5. As for A14G C22U C33G, the yeast fitness was ≤ 0.5. A14C C27G A70U: the yeast fitness is 0.54.

In the case of A14C C29A, the yeast fitness turned out to be 0.596. Regarding A14C U64A, the yeast fitness was determined as 0.651. As for A14C U59C C62A, the yeast fitness is ≤ 0.5. Regarding A14G A20U U35C G38A A43C, the yeast fitness was determined as 0.635. Next, A14C C27A C31A G63A: ≤ 0.5; A14G A21U G23A A37U: ≤ 0.5. Next, A14G A15C U26C G51C: 0.512; A14C C29U C46A: ≤ 0.5. On to A14G A40C C60U C62G, for which the yeast fitness is ≤ 0.5. With A14G A45U the figure was 0.746.

Consider A14G A45G, for which the yeast fitness was found to be 0.919.

For A14G A37U A65C, the yeast fitness worked out at 0.543. On to A14C U26A C34A G44A G67C, for which the yeast fitness was ≤ 0.5.

For the variant A14C U26A C34U G50U C55G, the yeast fitness was ≤ 0.5. Next, A14G A15U U28A C33G G41C G56A: 0.589; A14C U47A G52A: ≤ 0.5; A14C G39C: 0.575. With A14C G18A C22G A57U the figure was ≤ 0.5; with A14C G63A, 0.803. With A14C G63C the figure was 0.535; with A14C C30U G41C, 0.589; with A14C U28A U54A C61G A69C, ≤ 0.5.

Take A14C C27G U28G: the yeast fitness is ≤ 0.5. Next, A14C C24U A40U G44A A70G: ≤ 0.5; A14C C31U A36U A69C: 0.624; A14G A36G A45G A65U: ≤ 0.5. With A14G A15C C46A, the yeast fitness came to 0.578. On to A14C G25C G48A G50A, for which the yeast fitness was ≤ 0.5. As for A14G A43U A65U, the yeast fitness came to 0.748. With A14C G25C C27G C34U U35A G38A U59A the figure was ≤ 0.5; with A14G C22U C34U C55A, 0.583; with A14G C22G A70C, 0.637.

For A14C C34U G39C G63A, the yeast fitness is ≤ 0.5. As to A14G C24G G25A A43G C49A, the yeast fitness was ≤ 0.5. With A14C C27U U47C C60G, the yeast fitness was 0.641. With A14C C24U A45U G51C, the yeast fitness is ≤ 0.5.

A14C C27G A40U A70U: the yeast fitness is ≤ 0.5.
